Legend:
[1] = Plasma clearance in Sprague-Dawley rat at 2.5 mg/kg, iv by LC-MS/MS method; assay type: ADME, organism-based; parameters: dose 2.5 mg/kg, route intravenous
Procedure, shortened: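 Male Sprague−Dawley rats given a single 2.5 mg/kg iv dose; one formulation was DMF/PG/water (2:4:4), 0.2 μ filtered. Blood drawn from 0.08 to 48 h. Plasma assayed by LC-MS/MS with linear range 0.78−400 ng/mL.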

Syrian golden hamster = assay: Antidyslipidemic activity in high fructose and high-fat diet fed dyslipidemic Syrian golden hamster model assessed as reduction in triglyceride level at 30 mg/kg/day, po for 7 day, po; assay type: functional, Mesocricetus auratus; parameters: scale not given: the % may be the effect or the level left
Procedure, shortened: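 HFD-fed Syrian golden hamsters, six per group, fed a high-fructose diet. Oral dosing in 1% gum acacia for 7 days. Sham group received vehicle. Plasma TG was measured and body weight tracked. Results given as % change versus HFD control.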

Mus musculus [2] = assay: Antidiabetic activity in diabetic C57BL/KsJ db/db mouse model assessed as reduction in postprandial glucose level in hyperglycemia at 10 mg/kg, po measured 2 hrs post dose; assay type: functional; parameters: scale not given: the % may be the effect or the level left
Procedure, shortened: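 db/db mice (C57BL/KsJ, 12−18 weeks, 40−50 g; selected by glucose 200−350 mg/dL) dosed orally daily for 10 consecutive days at 1, 3, 10, 25 or 50 mg/kg; postprandial blood glucose profile recorded on day 6 with food access interrupted; mean % change versus vehicle in 5 animals per group; Student t test.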

Mus musculus [3] = assay: Reduction in body weight in diabetic C57BL/KsJ db/db mouse model in hyperglycemia at 25 mg/kg, po qd for 10 days relative to untreated control; assay type: functional; parameters: scale not given: the % may be the effect or the level left
Procedure, shortened: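 db/db mice (C57BL/KsJ, 12−18 weeks, 40−50 g, glucose 200−350 mg/dL), housed at 23 ± 2.0 °C on a 12 h light cycle. Oral dosing daily for 10 days. Blood glucose checked each morning through day 9. Body weight recorded daily from day 1 to day 10. Mean % change versus vehicle, 5 mice per group; Student t test.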

Mus musculus [4] = assay: Antidyslipidemic activity in diabetic C57BL/KsJ db/db mouse model assessed as increase in plasma HDL-C/cholesterol ratio at 25 mg/kg, po qd for 10 days; assay type: functional
Procedure, shortened: (§1)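 db/db mice (blood glucose 200−350, TG 170−250, cholesterol 170−250, HDL-C 32−40 mg/dL) dosed orally at 25 mg/kg daily for 10 days; retro-orbital blood taken on day 11 for plasma TG, cholesterol and HDL-C (and HDL-C/CHOL ratio); mean % change versus vehicle control, 5 mice per group; Student t test.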

Mus musculus [5] = assay: Antidyslipidemic activity in diabetic C57BL/KsJ db/db mouse model assessed as increase in plasma HDL-cholesterol level at 25 mg/kg, po qd for 10 days; assay type: functional; procedure, shortened: as §1
[6] = Oral bioavailability in Sprague-Dawley rat at 25 mg/kg by LC-MS/MS method; assay type: ADME, organism-based; details: in vivo
Procedure, shortened: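 Male Sprague−Dawley rats given a single 25 mg/kg oral dose (aqueous 0.5% methyl cellulose suspension for one compound). Blood drawn from 0.08 to 48 h. LC-MS/MS, linear range 0.78−400 ng/mL.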

Rattus norvegicus [7] = assay: AUC in Sprague-Dawley rat at 25 mg/kg, po by LC-MS/MS method; details: in vivo
Rattus norvegicus [8] = assay: AUC in Sprague-Dawley rat at 2.5 mg/kg, iv by LC-MS/MS method; details: in vivo

clearance [1]: 62 mL/min/kg | bioavailability [6]: 27% | AUC (Rattus norvegicus [7]): 1798.22 ng·h/mL | AUC (Rattus norvegicus [8]): 666 ng·h/mL
SMILES: CC(C)(C)NC[C@H](O)COc1ccc2c(=O)cc(-c3cc(OCc4ccccc4)cc(OCc4ccccc4)c3)oc2c1
Activity (Syrian golden hamster): 39.8% | Activity (Mus musculus [2]): 28.8% | Activity (Mus musculus [3]): 28.2% | Percent increase in HDL-C/cholesterol ratio vs vehicle (Mus musculus [4]): 92.5 | Activity (Mus musculus [5]): 33.2%

— ChEMBL document CHEMBL2169868, “Flavone-based novel antidiabetic and antidyslipidemic agents” (J Med Chem, 2012)
